The test system of assay [1] is L929. Briefly: Antiproliferative activity against mouse L929 cells by MTT assay. Format: functional, cell-based. A digest of the protocol:
(§1)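 Cells kept in supplier-recommended media at 37 °C, 10% CO2. Serial dilutions added to a cell suspension (50,000 per mL) and incubated 5 d alongside blank and solvent controls. MTT then added to 0.5 mg mL^-1 final for 2 h, and formazan precipitate collected by centrifugation. Run as two parallel experiments; activity taken as mean relative to controls set at 100%.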

Assay [2] deals with PtK2. Briefly: Effect on F-actin cytoskeleton in Potorous tridactylus PtK2 cells at 3 ug/ml for overnight incubation by DAPI staining analysis. It is filed as cell-based. The method, boiled down:
(§2)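 PtK2 cells grown on glass coverslips and exposed to compound overnight, with methanol-only controls. Fixed in 3.7% formalin for 10 min, permeabilized with 0.1% Triton X-100 for 5 min, then stained with Alexa Fluor 488 phalloidin (1:100) for 1 h. F-actin (green) and DNA (blue) examined by fluorescence microscopy.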

Assay [3] addresses Tubulin (Sus scrofa) (UniProt P02554+P02550). Briefly: Inhibition of porcine tubulin polymerization at 500 ug/ml by fluorescence analysis. It is filed as protein assay. A digest of the protocol: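 Porcine tubulin (kit master mix with buffer, glycerol and GTP) mixed with compound at a 5:50 volume ratio. Placed at once in a fluorimeter at 37 °C. Polymerization followed by incorporation of a fluorescent reporter, read at 460 nm (excitation 340 nm) for about 1 h. Methanol and nocodazole served as controls.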

The test system of assay [4] is PtK2. Briefly: Effect on microtubular network in Potorous tridactylus PtK2 cells at 4 ug/ml for overnight incubation by DAPI staining analysis. It is filed as functional, cell-based. The method, boiled down:
(§3)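 PtK2 cells on glass coverslips incubated overnight with compound or with methanol only. For alpha-tubulin staining, fixed in cold (-20 °C) MeOH/acetone (1:1) for 10 min, then probed with primary antibody. DNA counterstained. Microtubular network, mitotic spindles and chromosome distribution assessed by fluorescence microscopy.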

The subject of assay [5] is L929. Briefly: Effect on microtubule polymerization in mouse L929 cells at 0.4 ug/ml by impedance profiling. Format: cell-based. A digest of the protocol:
(§4)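 L-929 cell cultures incubated with compound while impedance was recorded over time. The time-dependent impedance curves served as a mode-of-action fingerprint and were compared statistically, by cluster analysis, against curves from a set of reference compounds. Controls received methanol.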

For assay [6], the system named is PtK2. Briefly: Effect on chromosme distribution in Potorous tridactylus PtK2 cells at 4 ug/ml for overnight incubation by DAPI staining analysis. Format: functional, cell-based. The method, boiled down: as §3
Assay [7] is described as follows: Antiproliferative activity against human KB-3-1 cells by MTT assay. It is filed as functional, cell-based. A digest of the protocol:
as §1

The subject of assay [8] is L929. Briefly: Effect on spindle formation in mouse L929 cells at 0.4 ug/ml by impedance profiling. It is filed as cell-based. A digest of the protocol: as §4
The test system of assay [9] is PtK2. Briefly: Effect on mitotic spindle in Potorous tridactylus PtK2 cells at 4 ug/ml for overnight incubation by DAPI staining analysis. It is filed as functional, cell-based. A digest of the protocol: as §3
Assay [10] is described as follows: Cytotoxicity against Potorous tridactylus PtK2 cells by MTT assay. Format: functional, cell-based. A digest of the protocol: as §1
The species entered for assay [11] is Homo sapiens. Briefly: Induction of actin polymerization (unknown origin) at 28 ug/ml after 20 mins by fluorescence analysis. A digest of the protocol:
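Pyrene-labelled muscle actin used, with pyrene fluorescence reporting polymerization state. Baseline read 3 min, then compound or methanol added and read a further 20 min. Polymerization then started with 10X actin polymerization buffer and read for 1 h.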

The subject of assay [12] is L929. Briefly: Effect on spindle formation in mouse L929 cells at 0.6 ug/ml by impedance profiling. Format: cell-based. A digest of the protocol: as §4
Assay [13] relates to L929. Briefly: Effect on microtubule polymerization in mouse L929 cells at 0.6 ug/ml by impedance profiling. It is filed as cell-based. The method, boiled down:
as §4

The test system of assay [14] is PtK2. Briefly: Effect on F-actin cytoskeleton in Potorous tridactylus PtK2 cells at 2 ug/ml for overnight incubation by DAPI staining analysis. It is filed as cell-based. The method, boiled down: as §2

Structures are written as SMILES. Active and inactive are the calls of the source. The rule behind the calls is not given here.

Tubulin (Sus scrofa), sequence (P02550 whole entry, looked up): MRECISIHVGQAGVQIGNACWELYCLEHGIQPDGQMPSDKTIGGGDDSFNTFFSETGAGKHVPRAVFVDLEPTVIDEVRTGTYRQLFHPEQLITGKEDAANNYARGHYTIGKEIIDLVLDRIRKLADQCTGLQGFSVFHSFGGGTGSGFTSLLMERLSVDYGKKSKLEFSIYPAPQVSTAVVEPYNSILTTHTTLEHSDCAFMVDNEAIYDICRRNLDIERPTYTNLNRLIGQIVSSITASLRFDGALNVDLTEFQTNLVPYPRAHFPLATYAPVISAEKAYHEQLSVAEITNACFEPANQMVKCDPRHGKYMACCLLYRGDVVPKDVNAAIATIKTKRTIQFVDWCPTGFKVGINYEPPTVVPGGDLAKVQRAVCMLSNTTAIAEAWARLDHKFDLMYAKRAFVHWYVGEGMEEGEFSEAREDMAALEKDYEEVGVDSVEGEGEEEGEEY
Tubulin (Sus scrofa), sequence (P02554 whole entry, looked up): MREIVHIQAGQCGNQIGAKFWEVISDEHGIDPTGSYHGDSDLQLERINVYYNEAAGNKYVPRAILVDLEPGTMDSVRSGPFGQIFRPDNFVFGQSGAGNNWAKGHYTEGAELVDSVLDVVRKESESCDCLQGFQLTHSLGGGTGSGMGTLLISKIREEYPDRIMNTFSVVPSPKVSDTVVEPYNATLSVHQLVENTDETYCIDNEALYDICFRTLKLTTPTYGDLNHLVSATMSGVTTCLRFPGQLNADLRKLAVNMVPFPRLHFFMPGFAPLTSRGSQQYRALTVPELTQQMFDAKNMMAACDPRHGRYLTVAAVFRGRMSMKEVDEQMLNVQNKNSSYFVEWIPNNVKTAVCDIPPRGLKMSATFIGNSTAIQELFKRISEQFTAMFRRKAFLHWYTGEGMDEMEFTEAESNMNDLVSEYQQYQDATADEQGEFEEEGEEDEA

What is called IC50 is the concentration that gives 50% inhibition. Take `O=C1C=C[C@H]2C(=O)C=C[C@@H]12`: the IC50 came out at 3000 nM in assay [1], 6000 nM in assay [7] and 3000 nM in assay [10]. Moreover, the outcome in [2] was inactive. The inhibition entry in assay [3] was “Active”. Further, the result in assay [4], in [5], in assay [6], in [8] and in [9] was Active.
`C#CC(=O)O[C@H]1C[C@@H]2CC3(C[C@@H]2C1)OCC(C)(C)CO3`: the values for the IC50 in assay [1], in [7] and in [10] were 2200 nM, 21600 nM and 3000 nM, respectively. The outcome in [11], in assay [4], in assay [12], in [6], in assay [13] and in assay [14] was Active. For the same compound, the outcome in assay [9] was Active. In addition, the inhibition result in [3] is “Active”.

The values are drawn from ChEMBL document CHEMBL3286338, “SAR studies on hydropentalene derivatives--Important core units of biologically active tetramic acid macrolactams and ptychanolides” (Bioorg Med Chem, 2014).
